Results pooled from the literature.
Lines come from different studies, so protocols differ.
DHFR: Dihydrofolate reductase (DHFR, Homo sapiens, UniProt P00374)
Tmem97: Sigma intracellular receptor 2 (Tmem97, Rattus norvegicus, UniProt Q5U3Y7)

S=C(NN=Cc1ccc(N2CCCCC2)cc1)Nc1cccc(Br)c1 — inhibition (DHFR; enzyme activity, inhibitor; 500 µM): 83.7%
C[C@H]1c2nc3ccccc3c(-c3ccccc3)c2[C@H]2C[C@@H]1N(Cc1ccccc1)C[C@]2(C)O — inhibition (Tmem97; ligand displacement, radioligand; 1 µM): 0%
CC(C)OC(=O)CNc1cccc(CN(Cc2ccc(-n3cccn3)cc2)S(=O)(=O)c2cccnc2)n1 — inhibition (Rho-associated protein kinase 1 (ROCK1, Homo sapiens, UniProt Q13464); enzyme activity, inhibitor; 10 µM): ≥ 50%
S=C(NN=Cc1ccc(N2CCCCC2)cc1)Nc1c(Cl)cccc1Cl — inhibition (DHFR; enzyme activity, inhibitor; 500 µM): 83.2%
Cc1cc([C@@H](C)Nc2ccccc2C(=O)O)c2nc(N3CCC(F)(F)CC3)c(C#N)c(=O)n2c1 — remaining binding (Casein kinase I isoform delta (CSNK1D, Homo sapiens, UniProt P48730); binding, competition with immobilised ligand; 10 µM): 100%
C=CC(=O)N1CCC(COCC(=O)N2CCN(c3nc(-c4cnc(N)nc4C(F)F)nc(N4CCOC[C@@H]4C)n3)CC2)CC1 — remaining binding (Calcium/calmodulin-dependent protein kinase type II subunit alpha (CAMK2A, Homo sapiens, UniProt Q9UQM7); binding, competition with immobilised ligand; 1 µM): 100%
S=C(NCc1ccccc1)NN=Cc1ccc(N2CCCCC2)cc1 — inhibition (DHFR; enzyme activity, inhibitor; 500 µM): 82.8%
C[C@H]1C(=O)/C(=C/c2ccccc2)[C@H]2C[C@@H]1N(Cc1ccccc1)C[C@@]2(C)O — inhibition (Tmem97; ligand displacement, radioligand; 1 µM): 0%
Cc1ccc(NC(=S)NN=Cc2ccc(N3CCCCC3)cc2)cc1 — inhibition (DHFR; enzyme activity, inhibitor; 500 µM): 84.4%
CNc1ncc2c(/C=C/C(=O)N3CCC(OC)CC3)nn(Cc3cccc(C(F)(F)F)c3)c2n1 — remaining activity (Activin receptor type-2B (ACVR2B, Homo sapiens, UniProt Q13705); enzyme activity, inhibitor, radiometric; 1 µM): 119%
COc1cc([C@@H]2c3cc4c(cc3[C@@H](O[C@@H]3O[C@@H]5CO[C@@H](C)O[C@H]5[C@H](O)[C@H]3O)[C@H]3COC(=O)[C@H]23)OCO4)cc(OC)c1O — inhibition (DNA topoisomerase 2-alpha (TOP2A, Homo sapiens, UniProt P11388); enzyme activity, inhibitor; 31.5 µM): 0%
COc1cc(-c2cncc3c2CN(C)Cc2cc(N4CCNCC4)ccc2-3)cc(OC)c1OC — remaining activity (MAPK/MAK/MRK overlapping kinase (MOK, Homo sapiens, UniProt Q9UQ07); enzyme activity, inhibitor; 1 µM): 103%
